According to ChEMBL document CHEMBL4732237, “Discovery of 4-alkoxy-2-aryl-6,7-dimethoxyquinolines as a new class of topoisomerase I inhibitors endowed with potent in vitro anticancer activity” (2021):

Assays:
[1] = tested on: T47D; test: Growth inhibition of human T47D cells incubated for 48 hrs by sulforhodamine B assay; type: functional
Method in brief: (§1)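 NCI five-dose assay, with drug stocks in DMSO diluted in medium to five concentrations (10-fold or ½-log series). Cells in RPMI 1640/5% FBS were pre-incubated 24 h, and time-zero plates were TCA-fixed at drug addition. After 48 h at 37 °C, cells were TCA-fixed, SRB-stained and read at 515 nm. GI50 is from [(Ti-Tz)/(C-Tz)]×100 = 50, TGI from Ti = Tz, and LC50 from [(Ti-Tz)/Tz]×100 = -50.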

[2] = tested on: 786-0; test: Growth inhibition of human 786-0 cells incubated for 48 hrs by sulforhodamine B assay; type: functional
Method in brief: (§2)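 NCI five-dose screen covering 0.01–100 µM, prepared as 10-fold or ½-log dilutions from DMSO stock. Cells in RPMI 1640 with 5% FBS were exposed for 48 h at 37 °C after 24 h preincubation. Adherent cells were fixed with TCA (final 10%) and suspension cells were settled before fixing. Stain was SRB, read at 515 nm. GI50 = 50% reduction in net protein increase versus control, with Tz taken at drug addition.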

[3] = tested on: NCI/ADR-RES; test: Growth inhibition of human NCI/ADR-RES cells incubated for 48 hrs by sulforhodamine B assay; type: functional
Method in brief: (§3)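 NCI five-dose screen (0.01–100 µM; five concentrations plus control). Cells grown in RPMI 1640/5% FBS/2 mM L-glutamine and preincubated 24 h, with time-zero plates TCA-fixed. Drug exposure 48 h at 37 °C, followed by SRB protein staining and reading at 515 nm. GI50 is the concentration at [(Ti-Tz)/(C-Tz)]×100 = 50.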

[4] = tested on: NCI-H322M; test: Growth inhibition of human NCI-H322M cells incubated for 48 hrs by sulforhodamine B assay; type: functional; method in brief: as §3
[5] = tested on: SK-OV-3; test: Growth inhibition of human SK-OV-3 cells incubated for 48 hrs by sulforhodamine B assay; type: functional; method in brief: as §3
[6] = tested on: SF-539; test: Growth inhibition of human SF-539 cells incubated for 48 hrs by sulforhodamine B assay; type: functional; method in brief: as §3
[7] = tested on: HCT-116; test: Growth inhibition of human HCT-116 cells incubated for 48 hrs by sulforhodamine B assay; type: functional; method in brief: as §2
[8] = tested on: SK-MEL-28; test: Growth inhibition of human SK-MEL-28 cells incubated for 48 hrs by sulforhodamine B assay; type: functional; method in brief: as §3
[9] = tested on: SW-620; test: Growth inhibition of human SW-620 cells incubated for 48 hrs by sulforhodamine B assay; type: functional; method in brief: as §1
[10] = tested on: HCT-29; test: Growth inhibition of human […] cells incubated for 48 hrs by sulforhodamine B assay; type: functional; method in brief: as §2
[11] = tested on: OVCAR-3; test: Growth inhibition of human OVCAR-3 cells incubated for 48 hrs by sulforhodamine B assay; type: functional; method in brief: as §3
[12] = tested on: NCI-H522; test: Growth inhibition of human NCI-H522 cells incubated for 48 hrs by sulforhodamine B assay; type: functional; method in brief: as §3
[13] = tested on: K562; test: Growth inhibition of human K562 cells incubated for 48 hrs by sulforhodamine B assay; type: functional; method in brief: as §2
[14] = tested on: ACHN; test: Growth inhibition of human ACHN cells incubated for 48 hrs by sulforhodamine B assay; type: functional; method in brief: as §2
[15] = tested on: MDA-MB-231; test: Growth inhibition of human MDA-MB-231 cells incubated for 48 hrs by sulforhodamine B assay; type: functional; method in brief: as §2
[16] = tested on: OVCAR-4; test: Growth inhibition of human OVCAR-4 cells incubated for 48 hrs by sulforhodamine B assay; type: functional; method in brief: as §3
[17] = tested on: HL-60(TB); test: Growth inhibition of human HL-60(TB) cells incubated for 48 hrs by sulforhodamine B assay; type: functional
Method in brief: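 NCI-60 five-dose screen. Cells in RPMI 1640 with 5% FBS and 2 mM L-glutamine were plated at 5000–40,000 cells/well and preincubated 24 h at 37 °C, 5% CO2. Drugs in DMSO were given at five serial 10-fold or ½-log dilutions for 48 h. Adherent cells fixed with 10% TCA (final); suspension cells fixed after settling. SRB stained; A515. GI50 from [(Ti-Tz)/(C-Tz)]x100 = 50.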

[18] = tested on: HCC 2998; test: Growth inhibition of human HCC 2998 cells incubated for 48 hrs by sulforhodamine B assay; type: functional; method in brief: as §2
[19] = tested on: MDA-MB-468; test: Growth inhibition of human MDA-MB-468 cells incubated for 48 hrs by sulforhodamine B assay; type: functional; method in brief: as §2
[20] = tested on: U-251; test: Growth inhibition of human U-251 cells incubated for 48 hrs by sulforhodamine B assay; type: functional; method in brief: as §1
[21] = target: T1, DNA topoisomerase 1 (Homo sapiens) (UniProt P11387); test: Inhibition of recombinant human TOPO1 assessed as TOP1-DNA cleavage complexes at 1 uM using 3'-[32-P]-117 labeled bp DNA as substrate incubated for 30 mins by SDS-PAGE analysis relative to control
T1 sequence (whole entry): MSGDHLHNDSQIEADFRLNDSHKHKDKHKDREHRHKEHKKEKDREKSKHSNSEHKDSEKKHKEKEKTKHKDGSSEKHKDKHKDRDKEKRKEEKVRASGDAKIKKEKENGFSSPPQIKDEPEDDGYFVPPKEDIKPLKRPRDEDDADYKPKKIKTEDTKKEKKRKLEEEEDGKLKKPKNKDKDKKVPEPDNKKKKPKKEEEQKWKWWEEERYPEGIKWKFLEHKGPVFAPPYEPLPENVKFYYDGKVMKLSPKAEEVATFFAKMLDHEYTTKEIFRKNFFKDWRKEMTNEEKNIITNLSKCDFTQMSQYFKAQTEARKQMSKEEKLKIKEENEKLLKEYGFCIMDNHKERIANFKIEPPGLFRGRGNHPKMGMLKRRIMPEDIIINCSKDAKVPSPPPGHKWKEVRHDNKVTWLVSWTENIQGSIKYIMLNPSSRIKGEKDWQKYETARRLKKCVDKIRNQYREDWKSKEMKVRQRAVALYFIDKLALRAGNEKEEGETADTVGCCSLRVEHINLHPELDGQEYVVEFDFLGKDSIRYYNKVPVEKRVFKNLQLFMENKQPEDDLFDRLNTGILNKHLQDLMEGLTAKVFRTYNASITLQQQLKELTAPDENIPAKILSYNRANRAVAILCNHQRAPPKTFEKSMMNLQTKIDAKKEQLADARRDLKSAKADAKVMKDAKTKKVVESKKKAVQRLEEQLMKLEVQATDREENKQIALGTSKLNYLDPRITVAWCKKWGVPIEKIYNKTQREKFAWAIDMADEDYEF

[22] = tested on: MOLT-4; test: Growth inhibition of human MOLT-4 cells incubated for 48 hrs by sulforhodamine B assay; type: functional; method in brief: as §3
[23] = tested on: A549; test: Growth inhibition of human A549 cells incubated for 48 hrs by sulforhodamine B assay; type: functional; method in brief: as §2
[24] = tested on: KM12; test: Growth inhibition of human KM12 cells incubated for 48 hrs by sulforhodamine B assay; type: functional; method in brief: as §2
[25] = tested on: SF-268; test: Growth inhibition of human SF-268 cells incubated for 48 hrs by sulforhodamine B assay; type: functional; method in brief: as §3
[26] = tested on: CCRF-CEM; test: Growth inhibition of human CCRF-CEM cells incubated for 48 hrs by sulforhodamine B assay; type: functional; method in brief: as §2
[27] = tested on: IGROV-1; test: Growth inhibition of human IGROV-1 cells incubated for 48 hrs by sulforhodamine B assay; type: functional; method in brief: as §2
[28] = tested on: UACC-62; test: Growth inhibition of human UACC-62 cells incubated for 48 hrs by sulforhodamine B assay; type: functional; method in brief: as §1

| SMILES | GI50 [1] | GI50 [2] | GI50 [3] | GI50 [4] | GI50 [5] | GI50 [6] | GI50 [7] | GI50 [8] | GI50 [9] | GI50 [10] | GI50 [12] | GI50 [13] | GI50 [14] | GI50 [15] | GI50 [18] | GI50 [19] | GI50 [20] | inhibition [21] | GI50 [22] | GI50 [23] | other results |
| --- | --- | --- | --- | --- | --- | --- | --- | --- | --- | --- | --- | --- | --- | --- | --- | --- | --- | --- | --- | --- | --- |
| COc1cc2nc(-c3ccc(Cl)cc3)cc(OCCCN3CCC(O)CC3)c2cc1OC | 2260 nM | 3310 nM | 925 nM | 3220 nM | 3170 nM | 2280 nM | 1440 nM | 1490 nM | 3050 nM | 700 nM | 2190 nM | 1630 nM | 2430 nM | 665 nM | 1950 nM | 1560 nM | 2810 nM | 20% | 1800 nM | 2200 nM | GI50 [11]: 3240 nM; GI50 [16]: 4340 nM; GI50 [17]: 4270 nM; GI50 [24]: 3130 nM; GI50 [25]: 3360 nM; GI50 [26]: 2650 nM; GI50 [27]: 923 nM; GI50 [28]: 1900 nM |
| COc1cc2nc(-c3ccc(C(F)(F)F)cc3)cc(OCCCN3CCCC3)c2cc1OC | 472 nM | 2130 nM | 458 nM | 6770 nM | 2550 nM | 1870 nM | 456 nM | 1200 nM | 1620 nM | 446 nM | 1740 nM | 475 nM | 812 nM | 565 nM | 1450 nM | 885 nM | 1050 nM | 0% | 994 nM | 653 nM | GI50 [11]: 2150 nM; GI50 [16]: 3710 nM; GI50 [17]: 1840 nM; GI50 [24]: 1340 nM; GI50 [25]: 2390 nM; GI50 [26]: 1080 nM; GI50 [27]: 592 nM; GI50 [28]: 1380 nM |
| COc1cc2nc(-c3ccc(Cl)cc3)cc(OCCCN3CCOCC3)c2cc1OC | 1960 nM | 1940 nM | 1150 nM | > 100000 nM | 3000 nM | 2990 nM | 1590 nM | 1520 nM | 3570 nM | 610 nM | 2170 nM | 2710 nM | 3640 nM | 1010 nM | 1970 nM | 1830 nM | 1920 nM | 50% | 2850 nM | 2020 nM | GI50 [24]: 3870 nM; GI50 [26]: 3350 nM; GI50 [27]: 990 nM; GI50 [28]: 2260 nM |
| COc1cc2nc(-c3ccc(C(F)(F)F)cc3)cc(OCCCN3CCCCC3)c2cc1OC | 454 nM | 2170 nM | 522 nM | 8700 nM | 2300 nM | 2080 nM | 429 nM | 1260 nM | 2910 nM | 415 nM | 2440 nM | 578 nM | 1200 nM | 536 nM | 1280 nM | 1030 nM | 1100 nM | 20% | 1700 nM | 722 nM | GI50 [11]: 2440 nM; GI50 [16]: 2910 nM; GI50 [17]: 2910 nM; GI50 [24]: 2920 nM; GI50 [25]: 3760 nM; GI50 [26]: 1830 nM; GI50 [27]: 651 nM; GI50 [28]: 1820 nM |
